The values that follow come from ChEMBL document CHEMBL1150404, “Synthesis, alpha 1-adrenoceptor antagonist activity, and SAR study of novel arylpiperazine derivatives of phenytoin” (Bioorg Med Chem, 2008).

Each structure is given as a SMILES string.

A short description of experiment [1]: Displacement of [3H]clonidine from alpha-2-adrenoceptor in Wistar rat cerebral cortex membrane. It is filed as tissue-based. A digest of the protocol: (§1)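 Rat brain homogenised in ice-cold 50 mM Tris–HCl pH 7.6, centrifuged twice at 20,000g for 20 min at 0–4 °C. Membranes incubated with [3H]prazosin 0.2 nM (α1) or [3H]clonidine 2 nM (α2) and 7–8 test concentrations (10^-11–10^-4 M). Filter-bound radioactivity counted by liquid scintillation; duplicates; curve-fitted, Ki by Cheng–Prusoff.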

The next experiment is filed under the species Rattus norvegicus. The experiment in a line: Selectivity of Ki for alpha-2-adrenoceptor to Ki for alpha-1-adrenoceptor in Wistar rat cerebral cortex membrane. In kind it is tissue-based.
Experiment [2] is described as follows: Antagonist activity at alpha-1-adrenoceptor in Wistar rat thoracic aorta assessed as inhibition of phenylephrine-induced contraction. It is filed as functional, tissue-based. The gist of the method:
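Male Wistar rats (200–350 g), thiopental 75 mg/kg ip; endothelium-denuded thoracic aorta rings (~4 mm) in Krebs–Henseleit, 37 °C, pH 7.4, O2/CO2 19:1. Cumulative phenylephrine curves (3·10^-9–3·10^-6 M) before and after 20 min with one of 3–4 antagonist concentrations per ring; 60 min recovery between curves.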

Experiment [3] in a line: Displacement of [3H]prazosin from alpha-1-adrenoceptor in Wistar rat cerebral cortex membrane. It is filed as tissue-based. The gist of the method: as §1
Background: Displacement assays read how much labelled ligand stays bound in the presence of the test substance.

On to `CCOc1ccccc1N1CCN(CC(O)CN2C(=O)N(C)C(=O)C2(c2ccccc2)c2ccccc2)CC1` (stereo not given), for which affinity in experiment [1] was put at a Ki of 535 nM. In the experiment filed under Rattus norvegicus, the Ratio Ki amounted to 4.4. For the same compound, in experiment [2], the negative logarithm of the Kb (pKb) (usually the Kb on a negative log10 scale, so that one unit is a factor of ten) came to 7.022.

In the case of `COC(=O)C(C)N1C(=O)N(CC(O)CN2CCN(c3ccccc3OC)CC2)C(c2ccccc2)(c2ccccc2)C1=O` (stereo not given), the Ki (in general, the dissociation constant of the complex between target and ligand, obtained from inhibition or displacement) was found to be 104 nM in experiment [3] and 449 nM in experiment [1]. Besides, the Ratio Ki in the experiment filed under Rattus norvegicus turned out to be 4.32. Besides, the negative-log Kb (pKb) in experiment [2] was found to be 7.084.

Consider `COC(=O)CN1C(=O)N(CC(O)CN2CCN(c3ccccc3OC)CC2)C(c2ccccc2)(c2ccccc2)C1=O` (stereo not given), for which the Ki was 198 nM in experiment [3] and 800 nM in experiment [1]. In the experiment filed under Rattus norvegicus, the Ratio Ki came out at 4.04.
